Assay results from article PMC6177519 (Clinical and Experimental Gastroenterology, 2018).
Where “and” joins values, the source holds several entries; their conditions need not be identical. Identical values can stand only once. Like-named read-outs stand apart in the source and are kept apart here.

Tests used:
[1] = Safety evaluation; format: in vivo, healthy adults; conditions: for Participants with any TEAEs: 60 mg
Procedure, shortened: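 3-period crossover; single 60 mg test compound, fasted ≥10 h pre and 4 h post, as granules in 20 mL water via 16 French NG tube or oral syringe, or intact capsule with 240 mL water; ≥5-day washout. TEAE: onset/worsening from first dose to 30 days after last; MedDRA 15.0; phone follow-up 5–10 days post final dose; all dosed subjects.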

[2] = dual delayed-release formulation; cited from earlier work
[3] = human, plasma, 60 mg

- Tmax ([3]; oral): ~5 h
- Tmax ([3]; po): ~5.5 h
SMILES: Cc1c(OCC(F)(F)F)ccnc1C[S@@+]([O-])c1nc2ccccc2[nH]1 [Dexlansoprazole, dexlansoprazole]
- Tolerability ([1]; 60 mg capsule, single doses, all administration routes): well tolerated
- Participants with any TEAEs ([1]; oral intact capsule, N=52): 12 (23.1%) n (%) and 12 (23.1) n (%)
- Participants with any TEAEs ([1]; oral syringe administration, N=60): 10 (16.7%) n (%) and 10 (16.7) n (%)
- Time of first release of dexlansoprazole after dosing [2]: 1 to 2 h
- Time of second release of dexlansoprazole after dosing [2]: 4 to 5 h
